# Sampled rows, rich in hits. Any-hit rate of the full collection: about 2.6%.
# NR2E3 ag-1: inhibitors of NR2E3-RetCOR corepressor binding, primary screen, NR2E3 agonist project, biochemical, TR-FRET, GST-NR2E3, biotin-RetCOR. Photoreceptor-specific nuclear receptor (Homo sapiens), Q9Y5X4. 1536-well. inhibition of corepressor binding, % at 4.78 µM. actives 0.12% (n = 320,000). AID 2300, 2010;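 active = percent inhibition above the cutoff of mean plus 3 SD of all tested compounds, set per screening campaign, cut at about 20% in these data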;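 also: 0% = DMSO wells and 100% = biotin wells as full block of FRET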
#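 Material: NR2E3–RetCOR corepressor complex / Amount: 1.35 nM GST-NR2E3 / Medium: Tris pH 7.5 / Compound: single nominal compound dose of 4.8 µM / Incubation: 5 h at 4 °C / Technique: TR-FRET, Eu(K)-anti-GST donor, streptavidin-D2 acceptor, ex 340, em 617/671 nm / Read-out basis: percent loss of FRET ratio relative to control wells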
# Rev-erbA mod: modulators of Rev-erb alpha DNA binding, primary screen, biochemical, FITC-DNA, fluorescence polarization, uHTS. Rev-erbα–FITC-DNA binding, 90 min. activity, % at 10 µM. actives 0.79% (n = 370,000);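 active = activity above about 14%, limit read from the data; passing the limit was not always enough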;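 also: 0% = DMSO wells with 35 nM protein and 100% = DMSO wells with 750 nM protein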
# Target sequence (P20393 whole entry, looked up): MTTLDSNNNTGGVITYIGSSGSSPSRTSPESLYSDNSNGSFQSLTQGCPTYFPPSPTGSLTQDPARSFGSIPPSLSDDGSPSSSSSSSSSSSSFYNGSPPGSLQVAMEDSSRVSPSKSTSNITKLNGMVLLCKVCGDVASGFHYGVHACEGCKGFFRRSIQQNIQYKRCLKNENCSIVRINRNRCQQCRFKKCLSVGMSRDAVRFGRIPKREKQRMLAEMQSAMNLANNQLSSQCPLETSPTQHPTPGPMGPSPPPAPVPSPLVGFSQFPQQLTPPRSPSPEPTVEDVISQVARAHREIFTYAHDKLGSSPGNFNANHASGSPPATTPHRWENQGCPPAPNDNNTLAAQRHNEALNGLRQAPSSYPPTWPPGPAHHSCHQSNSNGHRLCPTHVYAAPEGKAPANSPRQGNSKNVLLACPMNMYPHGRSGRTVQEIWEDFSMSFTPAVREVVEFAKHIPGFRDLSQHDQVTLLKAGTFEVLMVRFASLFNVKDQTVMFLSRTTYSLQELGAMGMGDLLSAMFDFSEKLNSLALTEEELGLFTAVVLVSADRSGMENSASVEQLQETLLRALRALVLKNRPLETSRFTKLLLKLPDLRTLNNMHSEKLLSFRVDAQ
# NR2E3 ag-2: NR2E3 agonists in two-hybrid cells, primary screen, cell-based, luminescence, CHO-S, Gal4-NCOR/VP16-NR2E3 | Photoreceptor-specific nuclear receptor (Homo sapiens), Q9Y5X4 | luciferase | inhibition of corepressor binding, % at 3.98 µM | actives 0.35% (n = 360,000) | AID 602229, 2012;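 active = inhibition above the mean of all tested compounds plus 3 SD, cut at about 70% in these data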;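 also: 0% = DMSO with NR2E3 transfected cells and 100% = cells lacking NR2E3 construct; higher means lower luciferase signal from less NR2E3 corepressor binding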
# rCAG RNA binder: binders of r(CAG) RNA repeats, primary screen, biochemical, fluorescence. r(CAG) RNA repeat, TO-PRO-1 dye displacement fluorescence. inhibition, % at 3 µM. actives 1.3% (n = 370,000). AID 651821, 2012;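 active = inhibition above the plate cutoff, the mean of all test compounds on that plate plus 3 SD, cut at about 35% in these data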;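 also: 0% = DMSO alone and 100% = 100 µM mitoxantrone as full dye displacement; higher means more dye released from RNA so lower well fluorescence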
# PG9 binder: binders of HIV-1 gp120 antibody PG9, primary screen, biochemical, TR-FRET | actives 0.43% (n = 360,000) | inhibition, % at 6.7 µM | AID 624416, 2012 | TR-FRET gp120-PG9 antibody binding; in the data active = inhibition above about 8.5%
# NR2E3 ag confirm: NR2E3 agonist confirmation in cells, cell-based, luminescence, CHO-S two-hybrid | CHO-S mammalian two-hybrid NR2E3-NCOR, luciferase luminescence | shares compounds with NR2E3 ag-2 | inhibition, % at 3.98 µM | actives 51% (n = 2,300);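 active = average inhibition above a cutoff equal to the mean inhibition of all tested compounds plus one SD, cut at about 70% in these data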;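 also: 0% = DMSO in NR2E3 cells and 100% = DMSO in cells lacking NR2E3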
# GAL4-VP16 luc: GAL4-VP16 reporter modulators, confirmation, counter-screen for NR2E3 agonist project, cell-based, luminescence, CHO-S, high throughput. actives 29% (n = 2,300). CHO-S GAL4-VP16 luciferase reporter. shares compounds with NR2E3 ag-2. AID 624379, 2012. inhibition, % at 3.98 µM;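 active = mean inhibition above a cutoff equal to the average over all tested compounds plus one standard deviation, cut at about 70% in these data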;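 also: luciferase from a UAS reporter driven by GAL4-VP16 transactivation; 0% = DMSO with VP16-transfected cells and 100% = DMSO with cells lacking VP16; higher means less reporter light so more repression of VP16 activity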
# * hit, by the source's call; x = no result shown.
SMILES,NR2E3 ag-1,Rev-erbA mod,NR2E3 ag-2,rCAG RNA binder,PG9 binder,NR2E3 ag confirm,GAL4-VP16 luc
CCC(C)[C@H]1CNC(=S)N1CCc1cc(C(F)(F)F)cc(C(F)(F)F)c1 (stereo not given in full),1.6,4.6,47.8,-12.3,-0.4,-3.6,16.8
Cc1ccc(-n2c(C)cc(C(=O)COc3cccnc3[N+](=O)[O-])c2C)cc1,-1.5,-0.3,68.0,2.4,-1.1,29.4,49.5
CCOC(=O)C1=CCN(S(=O)(=O)c2ccccc2Br)C1c1ccc(Br)cc1 (stereo not given),x,7.6,-4.6,4.4,-0.3,x,x
COc1ccc(-c2nn(-c3ccccc3)cc2/C=N/O)cc1OC,-1.7,-0.1,60.0,-0.7,1.2,38.2,11.2
O=C1CCC(c2ccccc2)N1c1ccccc1 (stereo not given),x,-0.1,-10.1,3.5,0.1,x,x
O=C(NCCc1ccccc1Cl)[C@@H]1CCCN1C(=O)[C@@H](NS(=O)(=O)c1ccc(F)cc1F)C1CCCCC1,x,-0.6,x,2.0,0.1,x,x
CC1=NN(C(N)=S)C(=O)C1N=Nc1ccccc1C (stereo not given),-5.2,16.6,73.7*,9.1,-1.5,-1.7,-34.6
Cc1sc2ncnc(NCc3cccs3)c2c1C,2.9,-2.5,78.4*,-1.1,0.4,96.1*,80.7*
COC1=C(C)C(=O)C2=C(C1=O)C1C3CC4=C(C(=O)C(OC)=C(C)C4=O)C(CNC(=O)C(C)=O)N3C(C#N)C(C2)N1C (stereo not given),x,2.7,102.2*,8.5,-10.2,99.6*,95.2*
Cc1cc(C(=O)COc2cccnc2[N+](=O)[O-])c(C)n1-c1ccccc1F,-3.2,-3.6,50.0,-4.2,0.8,58.0,35.2
CC1=NN(C(N)=S)C(=O)C1N=Nc1c(Cl)cc([N+](=O)[O-])cc1Cl (stereo not given),-2.1,14.0,83.4*,31.4,-3.8,-42.9,-76.8
Cc1cc(C)cc(N(CC(=O)Nc2cc(C)ccc2C)S(=O)(=O)c2c(C)[nH]c(=O)[nH]c2=O)c1,0.6,1.5,13.0,25.5,-0.3,x,x
CNC(=O)CCc1nc(-c2ccc(C(C)(C)C)cc2)no1,1.1,0.3,68.1,-0.5,-1.7,71.1*,76.5*
COc1cc(-c2nn3c(Cc4ccccc4)nnc3s2)cc(OC)c1OC,1.1,2.8,26.3,2.5,-2.4,x,x
Cc1cc(C(C)(C)C)ccc1OCCCCN1CCCC1,-0.5,0.6,19.5,-1.5,0.6,x,x
NCCOc1ccccc1-c1ccccc1,-0.7,3.2,17.8,7.6,0.4,x,x
O=C(/C=C/c1cccs1)c1ccco1,x,5.7,14.9,1.5,-1.0,x,x
O=C(CSc1ncccc1C(=O)O)Nc1ccc2c(c1)OCCO2,-4.2,5.6,65.8,1.9,-0.9,-6.2,2.9
CCOc1ccc(C(=O)Nc2cnn(Cc3ccc(Cl)c(Cl)c3)c2)cc1,-3.1,5.8,66.4,-0.5,0.6,69.9,19.0
Cc1ccc(C2c3c(-c4ccccc4)n[nH]c3C(=O)N2c2ccccc2)cc1 (stereo not given),x,3.5,x,3.7,-0.2,x,x
CC12CCC(C(=O)N(CSC(=S)N/N=C\c3ccccc3O)C1=O)C2(C)C (stereo not given),4.4,3.9,90.7*,30.1,-1.7,-8.1,-37.9
Cc1ccc(F)cc1NC(=O)COC(=O)C1CC2CCCC(C1)C2=O (stereo not given),x,4.3,5.4,1.5,1.0,x,x
NC(=O)c1ccccc1OCC(=O)N1CCC(Cc2ccccc2)CC1,1.6,-3.4,77.0*,3.9,2.1,91.6*,73.7*
N#Cc1c(-c2cccs2)cc(-c2ccccn2)nc1N,1.8,1.1,62.2,5.1,0.7,27.3,-14.7
CC(C)(C)c1ccc(-c2noc(CCC(=O)Nc3cccnc3)n2)cc1,6.2,0.7,83.7*,-0.8,-0.4,75.1*,79.2*
SMILES,NR2E3 ag-1,Rev-erbA mod,NR2E3 ag-2,rCAG RNA binder,PG9 binder,NR2E3 ag confirm,GAL4-VP16 luc
COc1ccccc1-c1csc2ncnc(Sc3nnnn3C)c12,2.4,0.1,-8.8,-3.3,-0.3,x,x
CCCCN(CC)CCNC(=O)c1cc2c(C)nc3ccccc3c2o1,2.4,1.8,-3.0,0.0,1.6,x,x
Cc1ccc(NC(=O)CNC(=O)c2cccc(C)c2)nc1,2.4,1.0,52.9,1.5,-1.9,75.0*,18.5
COc1ccc(-c2cc3c(=O)n(CC(=O)NCCCN4CCN(Cc5ccccc5)CC4)ncn3n2)cc1,3.3,1.4,48.1,-7.1,-1.2,4.8,-19.5
O=C(C1CC1)N1CCc2cc(S(=O)(=O)NCCC3=CCCCC3)ccc21,-1.4,6.3,58.7,-3.4,-2.0,57.5,46.7
CN(CCOc1ccc(Cl)cc1)C(=O)c1cccc(S(=O)(=O)N2CCN(c3ccc(F)cc3)CC2)c1,x,x,95.8*,x,x,94.3*,81.8*
Cc1ccccc1OCC(=O)NNC(=S)NC(=O)c1ccccc1[N+](=O)[O-],-2.5,9.4,-3.7,32.4,-0.8,x,x
O=C(CCS(=O)(=O)c1ccccc1)Nc1nc2ccc(F)cc2s1,-3.1,5.5,-23.9,4.9,1.0,x,x
CCOc1ccc(NS(=O)(=O)c2ccc(C(=O)N3CCCCC3)cc2)cc1,0.3,-4.7,58.3,-1.6,-0.1,40.1,53.8
Cc1ccc(CNc2nc(NCc3ccccc3)nc3ccsc23)c(C)c1,x,2.3,74.1*,2.5,-0.7,67.7,45.1
CCC(=O)N1CCCc2cc(S(=O)(=O)N3CCN(c4ccccn4)CC3)ccc21,-0.6,-4.2,68.5,-2.3,-0.5,92.6*,6.3
COc1ccc(C(=O)c2c(C(F)(F)F)oc3c2C(=O)c2ccccc2C3=O)cc1OC,5.5,2.8,88.6*,0.1,0.9,99.8*,54.4
O=C(O)c1cccc(Oc2ccc(C(=O)O)c([N+](=O)[O-])c2)c1,x,-0.2,-11.3,-0.8,0.0,x,x
COc1ccc(CNC(=S)N/N=C(\C)c2ccc(OC)cc2)cc1,1.2,3.2,50.9,1.8,-1.5,-14.4,-12.2
